Assay [1] addresses T1, Dihydrofolate reductase (Pneumocystis carinii) (UniProt P16184).
T1 sequence (whole entry): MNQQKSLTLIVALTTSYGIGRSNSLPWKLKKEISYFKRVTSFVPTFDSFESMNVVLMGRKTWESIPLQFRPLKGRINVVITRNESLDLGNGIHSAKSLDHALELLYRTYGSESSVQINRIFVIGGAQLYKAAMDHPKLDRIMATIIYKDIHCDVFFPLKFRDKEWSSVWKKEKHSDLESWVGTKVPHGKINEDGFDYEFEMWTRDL
The assay is described as follows: Ratio of piritrexim IC50 to compound IC50 for Pneumocystis carinii DHFR.

For assay [2], the target named is T1, Dihydrofolate reductase (Pneumocystis carinii). The assay is described as follows: Ratio of trimethoprim IC50 to compound IC50 for Pneumocystis carinii DHFR.
Assay [3] is described as follows: Selectivity ratio of IC50 for rat liver DHFR to IC50 for Pneumocystis carinii DHFR.
Assay [4] can be described thus: Inhibition of Mycobacterium avium DHFR. Summed up: (§1)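 Enzyme was added to give an OD340 change of 0.005/minute. Rat liver DHFR served as the mammalian comparator. Selectivity = rlDHFR IC50 / maDHFR IC50.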
A short description of assay [5]: Selectivity ratio of IC50 for rat liver DHFR to IC50 for Mycobacterium avium DHFR. In a few lines:
as §1

The target of assay [6] is T2, Dihydrofolate reductase (Pneumocystis carinii, UniProt P16184).
T2 sequence (P16184 whole entry): T1 sequence (whole entry)
Description: Inhibition of Pneumocystis carinii DHFR.

The target in assay [7] is T3, Dihydrofolate reductase (Rattus norvegicus, UniProt Q920D2).
T3 sequence (Q920D2 whole entry): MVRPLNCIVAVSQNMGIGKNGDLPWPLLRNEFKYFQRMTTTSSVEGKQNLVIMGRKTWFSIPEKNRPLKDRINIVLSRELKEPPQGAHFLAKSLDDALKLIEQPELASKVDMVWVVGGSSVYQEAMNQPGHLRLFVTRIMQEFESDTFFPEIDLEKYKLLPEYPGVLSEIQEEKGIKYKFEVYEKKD
Description: Inhibition of rat liver DHFR.

Assay [8] can be described thus: Selectivity ratio of IC50 for human recombinant DHFR to IC50 for Pneumocystis jirovecii recombinant DHFR. Summed up: (§2)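 Enzyme was added to give an OD340 change of 0.005/min. IC50 was taken from the OD340 rate. Selectivity is the hDHFR IC50 divided by the pjDHFR IC50. Standard error of the means was 12% or less.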
Assay [9] can be described thus: Inhibition of Pneumocystis jirovecii recombinant DHFR. Summed up: as §2
The target in assay [10] is T4, Dihydrofolate reductase (Homo sapiens, UniProt P00374).
T4 sequence (P00374 whole entry): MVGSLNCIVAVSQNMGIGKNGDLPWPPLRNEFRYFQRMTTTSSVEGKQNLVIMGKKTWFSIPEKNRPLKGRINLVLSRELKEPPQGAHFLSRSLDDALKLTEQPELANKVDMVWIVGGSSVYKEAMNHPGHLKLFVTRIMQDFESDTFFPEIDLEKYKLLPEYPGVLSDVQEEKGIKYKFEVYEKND
Description: Inhibition of human recombinant DHFR.

Regarding `CN(c1cnc2nc(N)nc(N)c2c1)c1cccc2ccccc12`, the Ratio IC50 was found to be 6 in [1]; 5950 in assay [2]; 9.9 in [3]; 10 in [5]; 2.2 in [8]. Further, the IC50 in assay [4] is 2 nM; against Dihydrofolate reductase [6], 2.1 nM; against Dihydrofolate reductase [7], 21 nM; in assay [9], 2.5 nM; on Dihydrofolate reductase [10], 5.6 nM.

What is called IC50 is the point on the concentration scale where inhibition reaches its midpoint.
